Results collected from several papers.
Protocols differ between the studies behind these lines.
Effect on: cell growth or viability

SMILES	cell line	technique	concentration	time	endpoint	value
COc1c(C)c2c(c(O)c1C/C=C(\C)CCC(=O)O)C(=O)OC2	MDA-MB-436				IC50	1120 nM
N.N.O=C([O-])C1(C(=O)[O-])CCC1.[Pt+2]	Vero	MTT		48 h	IC50	506000 nM
O=C(Nc1ccc(Cl)cc1)Nc1cccc(-c2cn(Cc3ccc(Br)cc3)nn2)c1	NCI-H1299	CCK-8	50 µM	72 h	viability	76.7%
COc1cc(C(=O)c2nc(-c3cccc4[nH]ccc34)c(Br)[nH]2)cc(OC)c1OC	M14	MTS		72 h	IC50	> 1000 nM
CC[C@@]1(O)C(=O)OCc2c1cc1n(c2=O)Cc2cc3ccccc3nc2-1	MP41	ATP luminescence		72 h	IC50	117 nM
Cn1cc2cc(C(F)(F)c3nnc4ccc(-c5cnn(C6CC6)c5)nn34)c(F)cc2n1	MKN-45	CCK-8		72 h	IC50	12 nM
N.N.[Cl][Pt][Cl]	Vero	MTT		48 h	IC50	63100 nM
COc1cc(C(=O)c2nc(-c3c[nH]c4cccc(C)c34)c[nH]2)cc(OC)c1OC	M14	MTS		72 h	IC50	167 nM
O=C(NCc1ccccc1)c1cn(Cc2ccc(C(F)(F)F)cc2)c2ccc(Oc3ccccc3)cc2c1=O	HCC70			72 h	CC50	20500 nM
Cc1sc2c(c1C)C(c1ccc(Cl)cc1)=N[C@@H](CC(N)=O)c1nnc(C)n1-2	MP41	ATP luminescence		72 h	IC50	153 nM
CC(=O)N[C@H]1[C@@H](O[C@@H]2O[C@H](C[C@@H](O)[C@H]3O[C@@H](n4ccc(=O)[nH]c4=O)[C@H](O)[C@@H]3O)[C@H](O)[C@H](O)[C@H]2NC(=O)/C=C/CCCCCCCCCC(C)C)O[C@H](CO)[C@@H](O)[C@@H]1O	SK-BR-3	WST-1			IC50	110 nM
